Experimental data reported in ChEMBL document CHEMBL1150815, “Blepharocalyxins C--E, three new dimeric diarylheptanoids, and related compounds from the seeds of Alpinia blepharocalyx” (2001).

Tests used:
[1] = Antiproliferative activity against mouse Colon 26-L5 cells by MTT assay; assay type: functional; conditions: read-out: ED50 (the source's name)
Summary of the method: (§1)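 Cells grown in medium with 10% fetal calf serum, 0.1% sodium bicarbonate and 2 mM glutamine. Viability with and without agents measured by MTT assay. 5-Fluorouracil served as positive control. Activity expressed as ED50 in µM.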

HT-1080 = test: Antiproliferative activity against human HT1080 cells by MTT assay; assay type: functional; conditions: read-out: ED50 (the source's name); summary of the method: as §1

| SMILES | EC50 [1] [µM] | EC50 (HT-1080) [µM] |
| --- | --- | --- |
| Oc1ccc(CC[C@H]2CC=C[C@@H](c3ccc(O)cc3)O2)cc1 | > 100 | 79.4 |
| Oc1ccc(CC[C@H]2CC=C[C@H](c3ccc(O)cc3)O2)cc1 | 71.2 | 45.3 |
| Oc1ccc(CC[C@H]2C[C@H](O)[C@H](O)[C@@H](c3ccc(O)cc3)O2)cc1 | 44.2 | > 100 |
| Oc1ccc(CC[C@H]2CC(O)C(O)[C@@H](c3ccc(O)cc3)O2)cc1 (mixture of isomers) | 49.4 | 83.7 |
| Oc1ccc(/C=C/[C@H](C[C@@H](O)CCc2ccc(O)cc2)[C@@H]2[C@@H](c3ccc(O)cc3)O[C@@H](CCc3ccc(O)cc3)C[C@@H]2O)cc1 [BLEPHAROCALYXIN C] | 29.6 | 54.3 |
| Oc1ccc(/C=C/[C@@H]2C[C@H](CCc3ccc(O)cc3)O[C@@H]3C[C@H](CCc4ccc(O)cc4)O[C@H](c4ccc(O)cc4)[C@@H]23)cc1 [BLEPHAROCALYXIN D] | 3.61 | 25.7 |
| COc1cc(O)c([C@@H]2C[C@H](CCc3ccc(O)cc3)O[C@H](c3ccc(O)cc3)[C@H]2[C@H](/C=C/C[C@@H](O)CCc2ccc(O)cc2)c2ccc(O)cc2)c(O)c1C(=O)/C=C/c1ccc(O)cc1 [BLEPHAROCALYXIN E] | 32.2 | 9.02 |
| O=c1[nH]cc(F)c(=O)[nH]1 [FLUOROURACIL] | 0.53 | 8 |
